Bioassay records deposited in PubChem by The Scripps Research Institute Molecular Screening Center.
Most compounds without a hit are left out; they make up all but 1.3% or so of the library.
NR2E3 ag-1: NR2E3 agonists in two-hybrid cells, primary screen, cell-based, luminescence, CHO-S, Gal4-NCOR/VP16-NR2E3; luciferase; AID 602229, 2012; 0.35% of 360,000 active; inhibition of corepressor binding, % at 3.98 µM; Photoreceptor-specific nuclear receptor (Homo sapiens), Q9Y5X4;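 active = inhibition above the mean of all tested compounds plus 3 SD, cut at about 70% in these data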;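 note: 0% = DMSO with NR2E3 transfected cells and 100% = cells lacking NR2E3 construct; higher means lower luciferase signal from less NR2E3 corepressor binding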
NR2E3 ag-2: inhibitors of NR2E3-RetCOR corepressor binding, primary screen, NR2E3 agonist project, biochemical, TR-FRET, GST-NR2E3, biotin-RetCOR; inhibition of corepressor binding, % at 4.78 µM; 0.12% of 320,000 active; AID 2300, 2010; 1536-well; Photoreceptor-specific nuclear receptor (Homo sapiens), Q9Y5X4;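 active = percent inhibition above the cutoff of mean plus 3 SD of all tested compounds, set per screening campaign, cut at about 20% in these data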;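 note: 0% = DMSO wells and 100% = biotin wells as full block of FRET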
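Material – GST-tagged NR2E3 plus biotinylated RetCOR corepressor · Quantity – NR2E3 fusion 1.35 nM · Times – 5 h incubation at 4 °C · Medium – pH 7.5 Tris-based buffer · Technique – TR-FRET, Eu(K)-anti-GST donor, streptavidin-D2 acceptor, ex 340, em 617/671 nm · Benchmarks – high control biotin, low control 0.6% DMSO · Format – 1536-well plates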
PP1 counter: PP1-alpha phosphatase inhibitors, primary screen, counter-screen for PP5 inhibitor project, biochemical, fluorescence, OMFP substrate, single point; 0.9% of 320,000 active; purified PP1alpha; inhibition, % at 6.7 µM; AID 2235, 2010; Serine/threonine-protein phosphatase PP1-alpha catalytic subunit (Homo sapiens), P62136;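 active = inhibition above the mean inhibition of all tested compounds plus 3 SD, computed separately for each screening campaign, cut at about 15% in these data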
PP5 primary: PP5 phosphatase inhibitors, primary screen, biochemical, fluorescence. Serine/threonine-protein phosphatase 5 (Homo sapiens), P53041. AID 1987, 2009. 0.18% of 320,000 active. purified PP5c, OMFP substrate fluorescence. inhibition, % at 6.7 µM;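 active = inhibition above the campaign's mean inhibition across all tested compounds plus 3 SD, cut at about 9.5% in these data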;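 note: 0% = DMSO only and 100% = 100 µM cantharidin control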
Target sequence (P53041 whole entry, looked up): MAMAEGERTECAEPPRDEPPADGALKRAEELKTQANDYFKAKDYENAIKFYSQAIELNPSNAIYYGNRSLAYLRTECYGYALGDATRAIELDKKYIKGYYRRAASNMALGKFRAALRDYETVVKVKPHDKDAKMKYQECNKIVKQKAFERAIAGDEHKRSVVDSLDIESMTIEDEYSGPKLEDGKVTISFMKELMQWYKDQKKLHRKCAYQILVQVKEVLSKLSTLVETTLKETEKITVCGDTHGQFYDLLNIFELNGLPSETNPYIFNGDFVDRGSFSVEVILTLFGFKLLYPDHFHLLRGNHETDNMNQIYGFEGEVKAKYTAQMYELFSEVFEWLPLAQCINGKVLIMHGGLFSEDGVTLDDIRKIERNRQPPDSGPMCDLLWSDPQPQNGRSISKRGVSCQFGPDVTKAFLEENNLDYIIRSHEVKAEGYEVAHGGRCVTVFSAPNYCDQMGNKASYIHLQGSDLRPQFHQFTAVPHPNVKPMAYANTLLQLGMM
NR2E3 ag conf: NR2E3 agonist confirmation in cells, cell-based, luminescence, CHO-S two-hybrid. CHO-S mammalian two-hybrid NR2E3-NCOR, luciferase luminescence. shares compounds with NR2E3 ag-1. 51% of 2,300 active. inhibition, % at 3.98 µM;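 active = average inhibition above a cutoff equal to the mean inhibition of all tested compounds plus one SD, cut at about 70% in these data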;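 note: 0% = DMSO in NR2E3 cells and 100% = DMSO in cells lacking NR2E3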
VP16 counter: GAL4-VP16 reporter modulators, confirmation, counter-screen for NR2E3 agonist project, cell-based, luminescence, CHO-S, high throughput. CHO-S GAL4-VP16 luciferase reporter. shares compounds with NR2E3 ag-1. 29% of 2,300 active. inhibition, % at 3.98 µM. AID 624379, 2012;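 active = mean inhibition above a cutoff equal to the average over all tested compounds plus one standard deviation, cut at about 70% in these data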;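 note: luciferase from a UAS reporter driven by GAL4-VP16 transactivation; 0% = DMSO with VP16-transfected cells and 100% = DMSO with cells lacking VP16; higher means less reporter light so more repression of VP16 activity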
Numbers without * were called inactive.

For c1ccc(Cn2ccnc2)cc1 the results were NR2E3 ag-1 -11, NR2E3 ag-2 4, PP1 counter -3 and PP5 primary 0.
CCN(CC)c1ccc(/C=N/c2sc3c(c2C#N)C2CCN3CC2)c(O)c1 was read as NR2E3 ag-1 14, NR2E3 ag-2 0, PP1 counter 0 and PP5 primary -3.
`CC(O)C1C=CC=CC(=O)OC2CC3OC4C5OC5(C)C(O)CC4(COC(=O)C(O)C(C)CCO1)C2(C)C31CO1` (stereo unspecified) gave NR2E3 ag-1 92*, NR2E3 ag conf 94* and VP16 counter 66.
COc1ccc(C(=O)NC(=S)N2C[C@H]3C[C@H](C2)c2cccc(=O)n2C3)cc1 was read as NR2E3 ag-1 -15, NR2E3 ag-2 2, PP1 counter -2 and PP5 primary 3.
CN1CCN(C(=O)O[C@H]2c3nccnc3C(=O)N2c2ccc(Cl)cn2)CC1 was read as NR2E3 ag-1 7, NR2E3 ag-2 1, PP1 counter -3 and PP5 primary -1.
CC(=O)OC1CC2OC3C=C(C)CCC3(C)C1(C)C21CO1 (stereo unspecified) was read as NR2E3 ag-1 102*, NR2E3 ag conf 100* and VP16 counter 98*.
`O=c1[nH]c(=O)n(-c2ccc(Br)cc2)c(O)c1C=NC(CO)(CO)CO` gave NR2E3 ag-1 -43, NR2E3 ag-2 -2, PP1 counter -2 and PP5 primary 0.
`CC1=CC2OC3CC4OC(=O)C=CC=CC(C(C)O)OCC(O)C5(C)OC5C(=O)OCC2(CC1O)C4(C)C31CO1` (stereo unspecified) gave NR2E3 ag-1 102*, NR2E3 ag conf 98* and VP16 counter 98*.
`C=CCn1c(O)c(C(C)=Nc2ccc(C(=O)O)cc2)c(=O)[nH]c1=O` gave NR2E3 ag-1 -18, NR2E3 ag-2 6, PP1 counter -4 and PP5 primary -2.
COc1ccc(CC2C(=O)NC(C)C(=O)N(C)C3C(=O)N(C)C(Cc4ccc(O)c(c4)Oc4ccc(cc4)C3O)C(=O)NC(C)C(=O)NC(C)C(=O)N2C)cc1 (stereo unspecified) was read as NR2E3 ag-1 102*, NR2E3 ag conf 100* and VP16 counter 100*.
COC(=O)C1=C(c2ccc(OC(F)(F)F)cc2)C[C@@H]2CC[C@H]1N2C(=O)NCCCOC(C)C was read as NR2E3 ag-1 -4, NR2E3 ag-2 4, PP1 counter 2 and PP5 primary 2.
Screening C=C1C(=O)O[C@@H]2C[C@@H](C)[C@@H]3C4OC4C(=O)[C@@]3(C)[C@@H](O)[C@H]12 (stereo partly specified) returned NR2E3 ag-1 77*, NR2E3 ag-2 -4, PP1 counter 1, PP5 primary 0, NR2E3 ag conf -11 and VP16 counter 2.
`CCN1/C(=C/C=C/C2=[N+](CC)c3ccccc3C2(C)C)C(C)(C)c2ccccc21` gave NR2E3 ag-1 104*, NR2E3 ag conf 98* and VP16 counter 94*.
`N#CC(C#N)=C(C#N)c1ccc(Nc2ccccc2)cc1` gave NR2E3 ag-1 -27, NR2E3 ag-2 -1, PP1 counter -6 and PP5 primary 1.
CN(C)CC1CSCCC1(O)c1ccccc1 (stereo unspecified) was read as NR2E3 ag-1 -26, NR2E3 ag-2 -1, PP1 counter 0 and PP5 primary -1.
Screening COc1cc2cc(C(=O)N3CC(COS(C)(=O)=O)c4ccc(O)cc43)[nH]c2c(OC)c1OC (stereo unspecified) returned NR2E3 ag-1 73*, NR2E3 ag conf 100* and VP16 counter 94*.
Screening C=C1C(=O)O[C@H]2[C@H]1[C@H](OC(=O)CC(=O)O[C@@H]1C[C@@H](C)[C@@H]3C=CC(=O)[C@@]3(C)[C@H]3OC(=O)C(=C)[C@H]13)C[C@@H](C)[C@H]1C=CC(=O)[C@]12C returned NR2E3 ag-1 78*, NR2E3 ag-2 0, PP1 counter -3, PP5 primary 3, NR2E3 ag conf 89* and VP16 counter 73*.
For COc1cc(CN2CCN(c3cc(C)ccc3C)CC2)ccc1O the results were NR2E3 ag-1 -26, NR2E3 ag-2 -4, PP1 counter -3 and PP5 primary 2.
Screening C=C1C(=O)O[C@@H]2C[C@@H](C)[C@@H]3C=CC(=O)[C@@]3(C)[C@@H](OC(=O)CC(=O)O[C@H]3[C@@H]4C(=C)C(=O)O[C@@H]4C[C@@H](C)[C@@H]4C=CC(=O)[C@]43C)[C@H]12 returned NR2E3 ag-1 96*, NR2E3 ag-2 2, PP1 counter 9, PP5 primary 3, NR2E3 ag conf 101* and VP16 counter 97*.
C[C@H](NC(=O)N1C[C@H]2C[C@@H](C1)c1cccc(=O)n1C2)C(=O)Nc1ccc(F)c(F)c1 was read as NR2E3 ag-1 -19, NR2E3 ag-2 -2, PP1 counter -1 and PP5 primary 2.
Screening CC1=CC2OC3CC4OC(=O)C=CC=CC(=O)OCCC(C)C(O)C(=O)OCC2(CC1)C4(C)C31CO1 (stereo unspecified) returned NR2E3 ag-1 103*, NR2E3 ag conf 101* and VP16 counter 100*.
O=P(Nc1ccccc1)(Nc1ccccc1)Oc1cccc(Cl)c1 was read as NR2E3 ag-1 -4, NR2E3 ag-2 -1, PP1 counter 0 and PP5 primary 6.
Screening CCN1CCN(C(=O)COc2ccc3oc4c(c3c2)CCCC4)CC1 returned NR2E3 ag-1 -36.
Screening CC(C)N1CCN(Cc2c[nH]c3ccccc23)CC1CCO (stereo unspecified) returned NR2E3 ag-1 11.
For CC1CCOC(=O)C=CC=CC(=O)OC2CC3OC4C5OC5(C)C(O)CC4(COC(=O)C1O)C2(C)C31CO1 (stereo unspecified) the results were NR2E3 ag-1 102*, NR2E3 ag conf 99* and VP16 counter 99*.
For N#Cc1cn(C2OC(CO)C(O)C2O)c2ncnc(N)c12 (stereo unspecified) the results were NR2E3 ag-1 98*, NR2E3 ag conf 100* and VP16 counter 83*.
Screening CCOC(=O)[C@]12Cc3cc(Cl)ccc3[C@H]1N(C1CCCCC1)C(=O)c1cc(OC)ccc12 returned NR2E3 ag-1 100*, NR2E3 ag conf 99* and VP16 counter 78*.
